Measured values published in ChEMBL document CHEMBL1156215, “Homoisoflavonoid derivatives from the roots of Ophiopogon japonicus and their in vitro anti-inflammation activity” (Bioorg Med Chem Lett, 2010).

Key:
BEAS-2B [1] = test: Antiinflammatory activity in human BEAS2B cells assessed as inhibition of IL4 and TNF-alpha-induced eotaxin production after 48 hrs by ELISA treated 2 hrs before IL4 challenge; assay type: functional, cell-based
[2] = Cytotoxicity against human BEAS2B cells at 25 uM after 48 hrs by MTT assay; assay type: cell-based; settings: beas-2b
Procedure, shortened: (§1)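 BEAS-2B viability by MTT after 48 h exposure to compound, with or without IL-4.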

BEAS-2B [3] = test: Antiinflammatory activity in human BEAS2B cells assessed as inhibition of IL4-induced eotaxin production after 48 hrs by ELISA treated 2 hrs before IL4 challenge; assay type: functional, cell-based
Procedure, shortened: (§2)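 BEAS-2B cells in RPMI-1640 with 10% FBS at 37 °C, 5% CO2, plated at 5 × 10^5/mL, switched to serum-free RPMI at 80% confluence. Pretreated 2 h with compound (1.0–25.0 μM), then IL-4 (20 ng/mL) alone. Supernatant eotaxin measured by sandwich ELISA after 48 h. Values are the mean of three experiments.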

[4] = Cytotoxicity against human BEAS2B cells at 25 uM after 48 hrs by MTT assay in the presence of IL4; assay type: cell-based; settings: beas-2b; procedure, shortened: as §1
[5] = Antiinflammatory activity in human BEAS2B cells assessed as inhibition of IL4-induced eotaxin production at 25 uM after 48 hrs by ELISA treated 2 hrs before IL4 challenge; assay type: functional, BEAS-2B; procedure, shortened: as §2
[6] = Antiinflammatory activity in human BEAS2B cells assessed as reduction in IL4 and TNF-alpha-induced eotaxin production at 25 uM after 48 hrs by ELISA treated 2 hrs before IL4 challenge (RVb=456.2 pg/ml)

SMILES | Activity (BEAS-2B [1]) | Activity [2] | Activity (BEAS-2B [3]) | Activity [4] | Activity [5] | Activity [6]
Cc1c(O)c2c(c(C=O)c1O[C@@H]1O[C@H](CO)[C@@H](O)[C@H](O)[C@H]1O)OC[C@@H](Cc1ccc3c(c1)OCO3)C2=O [OPHIOPOGOSIDE A] | Dose-dependent effect | Non-toxic | Dose-dependent effect | Non-toxic | 28.5 pg/mL | –
COc1ccc(C[C@@H]2COc3c(OC)c(O)c(C)c(O)c3C2=O)c(O)c1O [OPHIOPOGONANONE G] | – | Non-toxic | Dose-dependent effect | Non-toxic | 30.8 pg/mL | –
COc1c(C)c(O[C@@H]2O[C@H](CO)[C@@H](O)[C@H](O)[C@H]2O)c(C=O)c2c1C(=O)[C@H](Cc1ccc3c(c1)OCO3)CO2 [OPHIOPOGOSIDE B] | – | Non-toxic | Dose-dependent effect | Non-toxic | 25.5 pg/mL | –
COc1ccc2ccc(=O)oc2c1CC=C(C)C [OSTHOLE] | – | – | – | – | – | 80.5 pg/mL
